Results from ChEMBL document CHEMBL2157969, “Chalcone inhibitors of the NorA efflux pump in Staphylococcus aureus whole cells and enriched everted membrane vesicles” (Bioorg Med Chem, 2012).
Calls of active or inactive are those of the source. No cut-off for these calls is given here.

Tests used:
[1] = tested on: Escherichia coli; test: Inhibition of Hoechst 33342 dye in norA-deficient Escherichia coli DH10B expressing pTrc99A at 2 ug/mL by spectrofluorometer analysis; format: functional, organism-based; settings: K-12 DH10B
Outline: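 Everted membrane vesicles were made from overnight E. coli DH10B carrying pTrcHis2C-norA or control pTrc99A. PMSF (0.1 mM final) was added before French press and DNase (0.1 mg/mL final) to the lysate. Vesicles were diluted to 80 µg protein/mL in 50 mM potassium HEPES, 8.5 mM NaCl, 2 mM MgCl2, pH 7.2. Hoechst 33342 was added, then Mg2+-ATP after the signal stabilised (~30 s). Inhibitor was added at 150–160 s. Fluorescence ex 355/em 457 nm over 300 s.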

[2] = target: T1, Quinolone resistance protein NorA (Staphylococcus aureus) (UniProt P0A0J7); test: Inhibition of norA-mediated ethidium bromide efflux in methicillin-resistant Staphylococcus aureus SA-1199B at 2.5 ug/ml by spectrofluorometric analysis
T1 sequence (whole entry): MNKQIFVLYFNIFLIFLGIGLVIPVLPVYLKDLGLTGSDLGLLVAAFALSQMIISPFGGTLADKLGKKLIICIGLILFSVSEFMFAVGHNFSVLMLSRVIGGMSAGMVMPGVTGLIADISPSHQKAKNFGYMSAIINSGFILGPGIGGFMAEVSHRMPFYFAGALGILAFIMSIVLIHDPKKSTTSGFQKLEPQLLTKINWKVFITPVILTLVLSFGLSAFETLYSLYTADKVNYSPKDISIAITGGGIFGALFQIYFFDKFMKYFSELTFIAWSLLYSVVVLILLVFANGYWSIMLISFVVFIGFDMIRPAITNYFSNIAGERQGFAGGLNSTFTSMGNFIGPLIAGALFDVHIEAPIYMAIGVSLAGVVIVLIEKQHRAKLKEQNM
Outline: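 Whole-cell efflux assay, strain grown in Mueller Hinton II broth; compounds dissolved in DMSO, 1% DMSO in MHB II as negative control, reserpine as positive control. Background read from a pellet resuspended in clean MHB II. Fluorescence read in duplicate at ex 530 nm / em 600 nm; the mean is reported as percent reduction of efflux versus control.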

[3] = target: T1, Quinolone resistance protein NorA (Staphylococcus aureus); test: Inhibition of norA-mediated ethidium bromide efflux in methicillin-resistant Staphylococcus aureus SA-1199B at 5 ug/ml by spectrofluorometric analysis
Outline: (§1)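 Ethidium bromide efflux from S. aureus cells in MHB II, compounds dissolved in DMSO. Reserpine 20 µg/mL as positive control and 1% DMSO as negative control; background taken from a resuspended pellet in clean medium. Fluorescence read at ex 530/em 600 nm in duplicate; mean given as percent reduction of efflux versus control.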

[4] = target: T1, Quinolone resistance protein NorA (Staphylococcus aureus); test: Inhibition of norA-mediated ethidium bromide efflux in methicillin-resistant Staphylococcus aureus SA-1199B at 10 ug/ml by spectrofluorometric analysis; outline: as §1
[5] = target: T1, Quinolone resistance protein NorA (Staphylococcus aureus); test: Inhibition of norA-mediated ethidium bromide efflux in methicillin-resistant Staphylococcus aureus SA-1199B at 20 ug/ml by spectrofluorometric analysis; outline: as §1
[6] = target: T2, Quinolone resistance protein NorA (Staphylococcus aureus, UniProt P0A0J7); test: Inhibition of norA-mediated ethidium bromide efflux in methicillin-resistant Staphylococcus aureus SA-1199B by spectrofluorometric analysis; outline: as §1
T2 sequence (P0A0J7 whole entry): T1 sequence (whole entry)

[7] = target: T1, Quinolone resistance protein NorA (Staphylococcus aureus); test: Inhibition of norA in Staphylococcus aureus SA-1199B overexpressing norA assessed as fold reduction in ciprofloxacin MIC at 25 ug/mL by checkerboard assay
[8] = tested on: Staphylococcus aureus; test: Antibacterial activity against Staphylococcus aureus SA-1199B overexpressing norA at 0.2 to 25 ug/ml after 20 hrs by microdilution method; format: functional, organism-based
Outline: (§2)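 Broth microdilution in Mueller Hinton broth II with an inoculum of 5 × 10⁵ cfu/mL, incubated 20 h at 35 °C. MIC is the lowest concentration with no visible growth. Controls were bacteria with DMSO at up to about 1%, and ciprofloxacin. Run to CLSI/EUCAST guidelines in duplicate or more.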

[9] = tested on: Staphylococcus aureus; test: Antibacterial activity against Staphylococcus aureus ATCC 29213 […] at 0.2 to 25 ug/ml after 20 hrs by microdilution method; format: functional, organism-based; outline: as §2
[10] = target: T1, Quinolone resistance protein NorA (Staphylococcus aureus); test: Inhibition of norA in Staphylococcus aureus ATCC 29213 assessed as fold reduction in ciprofloxacin MIC at 12.5 ug/mL by checkerboard assay
[11] = target: T1, Quinolone resistance protein NorA (Staphylococcus aureus); test: Inhibition of norA in Staphylococcus aureus ATCC […] assessed as fold reduction in ciprofloxacin MIC at 25 ug/mL by checkerboard assay
[12] = target: T1, Quinolone resistance protein NorA (Staphylococcus aureus); test: Inhibition of norA in Staphylococcus aureus SA-1199B overexpressing norA assessed as fold reduction in ciprofloxacin MIC at 12.5 ug/mL by checkerboard assay
Outline: (§3)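 Checkerboard in MHB with twofold serial dilutions: ciprofloxacin 0.05–12.5 µg/mL against inhibitor 0.2–25 µg/mL. Inoculum 5 × 10⁵ cfu/mL, 20 h at 35 °C, visual MIC read-out. Fold reduction of ciprofloxacin MIC recorded at the inhibitor concentration giving it. FIC index is the sum of both drugs' FICs; ≤0.5 counts as synergy.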

[13] = target: T1, Quinolone resistance protein NorA (Staphylococcus aureus); settings: ATCC 29213
[14] = tested on: Escherichia coli; test: Inhibition of acridine orange efflux in norA-deficient Escherichia coli DH10B expressing pTrc99A at 2 ug/mL by spectrofluorometer analysis; format: functional, organism-based; settings: K-12 DH10B
Outline: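 Proton gradient was read with acridine orange (500 nM final) in NorA-enriched or pTrc99A control everted E. coli DH10B vesicles. Buffer: 50 mM potassium HEPES, 8.5 mM NaCl, 2 mM MgCl2, pH 7.2. Vesicles were energised with Mg2+-ATP. Valinomycin and nigericin dissipated the gradients, and norfloxacin was given at 10 µM. Fluorescence ex 494/em 530 nm.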

[15] = target: T1, Quinolone resistance protein NorA (Staphylococcus aureus); test: Inhibition of norA in Staphylococcus aureus SA-1199B overexpressing norA assessed as fold reduction in ciprofloxacin MIC by checkerboard assay; outline: as §3
[16] = target: T1, Quinolone resistance protein NorA (Staphylococcus aureus); test: Inhibition of norA in Staphylococcus aureus ATCC 29213 overexpressing norA assessed as fold reduction in ciprofloxacin MIC at 3.13 ug/mL by checkerboard assay; outline: as §3
[17] = target: T1, Quinolone resistance protein NorA (Staphylococcus aureus); settings: SA-1199B
[18] = target: T1, Quinolone resistance protein NorA (Staphylococcus aureus); test: Inhibition of norA in Staphylococcus aureus SA-1199B overexpressing norA assessed as fold reduction in ciprofloxacin MIC by checkerboard assay
[19] = target: T1, Quinolone resistance protein NorA (Staphylococcus aureus); test: Inhibition of norA in Staphylococcus aureus SA-1199B overexpressing norA assessed as fold reduction in ciprofloxacin MIC at 3.13 ug/mL by checkerboard assay; outline: as §3
[20] = tested on: Staphylococcus aureus; test: Antibacterial activity against Staphylococcus aureus SA-1199B overexpressing norA at 25 ug/ml after 20 hrs by microdilution method; format: functional, organism-based; outline: as §2
[21] = tested on: Staphylococcus aureus; test: Antibacterial activity against Staphylococcus aureus ATCC […] at 25 ug/ml after 20 hrs by microdilution method; format: functional, organism-based; outline: as §2

Structure (SMILES) | inhibition [1] | inhibition [2] | inhibition [3] | inhibition [4] | inhibition [5] | IC50 [6] | Activity [8] | Activity [9] | other results
COc1ccc(/C=C/C(=O)c2ccccc2OC)c(OC)c1 | inactive |  |  |  |  |  |  |  | 
CN(C)CCOc1ccc(C(=O)/C=C/c2ccc(N(C)C)cc2)cc1 | inactive | 48% | 96.5% | 97.4% | 98.7% | 7.7 µM | inactive | inactive | fractional inhibitory concentration index (FICI) [7]: inactive; fractional inhibitory concentration index (FICI) [10]: 0.5
C[C@@H]1O[C@@H](Oc2c(-c3ccc(O)cc3)oc3cc(O)cc(O)c3c2=O)[C@H](OC(=O)/C=C/c2ccc(O)cc2)[C@H](O)[C@H]1OC(=O)/C=C/c1ccc(O)cc1 | inactive |  |  |  |  |  |  |  | 
CN(C)CCOc1ccc(C(=O)/C=C/c2ccccc2)cc1 | inactive | 21.8% | 36.1% | 56.9% | 83.6% | 28.4 µM | inactive | inactive | fractional inhibitory concentration index (FICI) [7]: > 0.5; fractional inhibitory concentration index (FICI) [11]: > 0.5
COc1ccc(OC)c(/C=C/C(=O)c2ccc(O)cc2)c1 | inactive | 23.3% | 56.6% | 82.7% | 91% | 15 µM | inactive | inactive | fractional inhibitory concentration index (FICI) [12]: 0.25; fractional inhibitory concentration index (FICI) [10]: 0.25
COc1ccc(/C=C/C(=O)c2ccc(O)cc2)c(OC)c1 | inactive | 17.3% | 24.1% | 62.7% | 89.6% | 29.1 µM | inactive | inactive | fractional inhibitory concentration index (FICI) [12]: 0.25; FICI [13]: 0.25
COc1ccc(C(=O)/C=C/c2cccc(N(C)C)c2)c(OC)c1OC | inactive |  |  |  |  |  |  |  | 
CN(C)CCOc1ccc(C(=O)/C=C/c2ccccc2F)cc1 | inactive | 33.7% | 48.5% | 70.3% | 97% | 18.1 µM | inactive | inactive | fractional inhibitory concentration index (FICI) [7]: 0.25; fractional inhibitory concentration index (FICI) [11]: > 1
COc1cccc(/C=C/C(=O)c2ccc(O)cc2)c1OC | inactive | 11.7% | 38% | 73.3% | 90.8% | 24.3 µM | inactive | inactive | fractional inhibitory concentration index (FICI) [12]: 0.25; FICI [13]: 0.25
COc1ccc(C(=O)/C=C/c2cccc(OCCN(C)C)c2)c(OC)c1OC | inactive |  |  |  |  |  |  |  | inhibition [14]: Active
CN(C)CCOc1ccc(C(=O)/C=C/c2cccc(F)c2)cc1 | inactive |  |  |  |  |  |  |  | 
COc1ccc(CCN(C)CCCC(C#N)(c2ccc(OC)c(OC)c2)C(C)C)cc1OC (centres undefined) | inactive |  |  |  |  |  |  |  | 
C=CCOc1ccccc1C(=O)/C=C/c1ccc(OCC(=O)O)cc1 | inactive | 14.7% | 46.2% | 79.9% | 87.1% | 16.9 µM | inactive | inactive | inhibition [15]: Dose-dependent effect; fractional inhibitory concentration index (FICI) [16]: 0.25; FICI [17]: 0.25; inhibition [18]: Dose-dependent effect
CN(C)CCOc1ccc(C(=O)/C=C/c2ccc(C#N)cc2)cc1 | inactive |  |  |  |  |  |  |  | 
C=CCOc1ccc(C(=O)/C=C/c2cccc(OC)c2OC)cc1 | inactive |  |  |  |  |  |  |  | 
CN(C)CCOc1ccc(C(=O)/C=C/c2ccc(Oc3ccccc3)cc2)cc1 | inactive | 43.4% | 68.8% | 97.5% | 99.1% | 9 µM |  |  | fractional inhibitory concentration index (FICI) [19]: 0.38; Activity [20]: Active; Activity [21]: Active; FICI [13]: 0.26
COc1ccc(/C=C/C(=O)c2ccc(O)cc2)cc1OC | inactive | 14% | 38.3% | 64.3% | 87.9% | 26.5 µM | inactive | inactive | fractional inhibitory concentration index (FICI) [7]: 0.25; fractional inhibitory concentration index (FICI) [11]: 0.25
COc1cc(/C=C/C(=O)c2ccc(OC)c(OC)c2OC)cc(OC)c1 | inactive |  |  |  |  |  |  |  | 
COc1cc(/C=C/C(=O)c2cccc(OC(=O)c3ccccc3)c2)cc(OC)c1 | inactive |  |  |  |  |  |  |  | 
COc1cc(O)cc(C)c1/C=C/C(=O)c1ccc(O)cc1 | inactive | 36.6% | 63.7% | 84.3% | 91.7% | 13.4 µM | inactive | inactive | inhibition [14]: inactive; inhibition [15]: Dose-dependent effect; FICI [17]: 0.25; fractional inhibitory concentration index (FICI) [10]: 0.25; inhibition [18]: Dose-dependent effect
CN(C)CCOc1ccc(C(=O)/C=C/c2ccc(F)cc2)cc1 | inactive |  |  |  |  |  |  |  | 
COC(=O)[C@H]1[C@H]2C[C@@H]3c4[nH]c5cc(OC)ccc5c4CCN3C[C@H]2C[C@@H](OC(=O)c2cc(OC)c(OC)c(OC)c2)[C@@H]1OC [RESERPINE] |  | 30% | 48.1% | 71.8% |  | 8.2 µM |  |  | FICI [17]: 0.25; FICI [13]: 0.25
COc1cc(OC)c(/C=C/C(=O)c2ccc(O)cc2)c(OC)c1 | inactive |  |  |  |  |  |  |  | 
